ChEMBL document CHEMBL1949585, “Design, synthesis and evaluation of telomerase inhibitory, hTERT repressing, and anti-proliferation activities of symmetrical 1,8-disubstituted amidoanthraquinones” (Eur J Med Chem, 2012)

Experiments:
[1] = Cytotoxicity against human H1299 cells assessed as cell growth at 1 uM after 48 hrs by MTT assay; type: functional; conditions: NCI-H1299, 48 h, read-out: Activity
Summary of the method: (§1)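 H1299 non-small lung cancer cells were grown in RPMI 1640 with 10% FBS and penicillin/streptomycin at 37 °C in 5% CO2. About 2×10³ cells were seeded per well and held 24 h, then washed with PBS and given fresh medium. Compound, freshly dissolved in DMSO and diluted in complete medium, was added for 48 h. MTT was read at 550 nm after SDS/DMF lysis at 37 °C for 16 h. Values are from three experiments, untreated = 100%, ±SD.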

[2] = Cytotoxicity against human H1299 cells assessed as cell growth at 10 uM after 48 hrs by MTT assay; type: functional; conditions: NCI-H1299, 48 h, read-out: Activity; summary of the method: as §1
[3] = Cytotoxicity against human H1299 cells assessed as cell growth at 100 uM after 48 hrs by MTT assay; type: functional; conditions: NCI-H1299, 48 h, read-out: Activity; summary of the method: as §1
[4] = tested on: HL-60(TB); assay: Cytotoxicity against human HL-60(TB) cells assessed as cell growth at 10 uM relative to control; type: functional; conditions: read-out: Activity
Summary of the method: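 Tested in the NCI 60 human tumour cell line panel, covering nine cancer cell types, at a single concentration. The value is the mean growth percentage of treated cells, with untreated control cells taken as 100%.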

[5] = tested on: K562; assay: Cytotoxicity against human K562 cells assessed as cell growth at 10 uM relative to control; type: functional; conditions: read-out: Activity
Summary of the method: (§2)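 Single-concentration screen in the NCI 60 human tumour cell line panel covering nine cancer types. Values are the mean growth percentage of compound-treated cells, with untreated control cells set as 100%.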

[6] = tested on: MOLT-4; assay: Cytotoxicity against human MOLT4 cells assessed as cell growth at 10 uM relative to control; type: functional; conditions: read-out: Activity; summary of the method: as §2
[7] = tested on: RPMI-8226; assay: Cytotoxicity against human RPMI8226 cells assessed as cell growth at 10 uM relative to control; type: functional; conditions: read-out: Activity; summary of the method: as §2
[8] = tested on: A549; assay: Cytotoxicity against human A549 cells assessed as cell growth at 10 uM relative to control; type: functional; conditions: read-out: Activity; summary of the method: as §2
[9] = tested on: EKVX; assay: Cytotoxicity against human EKVX cells assessed as cell growth at 10 uM relative to control; type: functional; conditions: read-out: Activity; summary of the method: as §2
[10] = tested on: HOP-92; assay: Cytotoxicity against human HOP92 cells assessed as cell growth at 10 uM relative to control; type: functional; conditions: read-out: Activity; summary of the method: as §2
[11] = tested on: NCI-H226; assay: Cytotoxicity against human NCI-H226 cells assessed as cell growth at 10 uM relative to control; type: functional; conditions: read-out: Activity; summary of the method: as §2
[12] = tested on: NCI-H322M; assay: Cytotoxicity against human NCI-H322M cells assessed as cell growth at 10 uM relative to control; type: functional; conditions: read-out: Activity; summary of the method: as §2
[13] = tested on: NCI-H522; assay: Cytotoxicity against human NCI-H522 cells assessed as cell growth at 10 uM relative to control; type: functional; conditions: read-out: Activity; summary of the method: as §2
[14] = tested on: COLO 205; assay: Cytotoxicity against human COLO205 cells assessed as cell growth at 10 uM relative to control; type: functional; conditions: read-out: Activity; summary of the method: as §2
[15] = tested on: HCC 2998; assay: Cytotoxicity against human HCC2998 cells assessed as cell growth at 10 uM relative to control; type: functional; conditions: read-out: Activity; summary of the method: as §2
[16] = tested on: HCT-116; assay: Cytotoxicity against human HCT116 cells assessed as cell growth at 10 uM relative to control; type: functional; conditions: read-out: Activity; summary of the method: as §2
[17] = tested on: HCT-15; assay: Cytotoxicity against human HCT15 cells assessed as cell growth at 10 uM relative to control; type: functional; conditions: read-out: Activity; summary of the method: as §2
[18] = tested on: SW-620; assay: Cytotoxicity against human SW620 cells assessed as cell growth at 10 uM relative to control; type: functional; conditions: read-out: Activity
Summary of the method: (§3)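 Run in the NCI 60-cell human tumour panel. Cells were exposed to 10 µM compound, and growth was given as a percentage of untreated control cells set to 100%.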

[19] = tested on: BT-549; assay: Cytotoxicity against human BT549 cells assessed as cell growth at 10 uM relative to control; type: functional; conditions: read-out: Activity; summary of the method: as §2
[20] = Cytotoxicity against human Hs 578T cells assessed as cell growth at 10 uM relative to control; type: functional; conditions: read-out: Activity; summary of the method: as §2
[21] = tested on: MCF7; assay: Cytotoxicity against human MCF7 cells assessed as cell growth at 10 uM relative to control; type: functional; conditions: read-out: Activity; summary of the method: as §2
[22] = tested on: NCI/ADR-RES; assay: Cytotoxicity against human NCI/ADR-RES cells assessed as cell growth at 10 uM relative to control; type: functional; conditions: read-out: Activity; summary of the method: as §2
[23] = tested on: T47D; assay: Cytotoxicity against human T47D cells assessed as cell growth at 10 uM relative to control; type: functional; conditions: read-out: Activity; summary of the method: as §3
[24] = tested on: OVCAR-4; assay: Cytotoxicity against human OVCAR4 cells assessed as cell growth at 10 uM relative to control; type: functional; conditions: read-out: Activity; summary of the method: as §2
[25] = tested on: OVCAR-5; assay: Cytotoxicity against human OVCAR5 cells assessed as cell growth at 10 uM relative to control; type: functional; conditions: read-out: Activity; summary of the method: as §2
[26] = tested on: SK-OV-3; assay: Cytotoxicity against human SKOV3 cells assessed as cell growth at 10 uM relative to control; type: functional; conditions: read-out: Activity; summary of the method: as §2
[27] = Cytotoxicity against human 786-O cells assessed as cell growth at 10 uM relative to control; type: functional; conditions: 786-0, read-out: Activity; summary of the method: as §2
[28] = tested on: A498; assay: Cytotoxicity against human A498 cells assessed as cell growth at 10 uM relative to control; type: functional; conditions: read-out: Activity; summary of the method: as §2
[29] = tested on: ACHN; assay: Cytotoxicity against human ACHN cells assessed as cell growth at 10 uM relative to control; type: functional; conditions: read-out: Activity; summary of the method: as §2
[30] = tested on: CAKI-1; assay: Cytotoxicity against human CAKI-1 cells assessed as cell growth at 10 uM relative to control; type: functional; conditions: read-out: Activity; summary of the method: as §2
[31] = tested on: LOX IMVI; assay: Cytotoxicity against human LOXIMVI cells assessed as cell growth at 10 uM relative to control; type: functional; conditions: read-out: Activity; summary of the method: as §2
[32] = tested on: M14; assay: Cytotoxicity against human M14 cells assessed as cell growth at 10 uM relative to control; type: functional; conditions: read-out: Activity; summary of the method: as §2
[33] = tested on: Malme-3M; assay: Cytotoxicity against human MALME-3M cells assessed as cell growth at 10 uM relative to control; type: functional; conditions: read-out: Activity; summary of the method: as §2
[34] = tested on: SK-MEL-2; assay: Cytotoxicity against human SK-MEL-2 cells assessed as cell growth at 10 uM relative to control; type: functional; conditions: read-out: Activity; summary of the method: as §2
[35] = tested on: SK-MEL-28; assay: Cytotoxicity against human SK-MEL-28 cells assessed as cell growth at 10 uM relative to control; type: functional; conditions: read-out: Activity; summary of the method: as §2
[36] = tested on: DU-145; assay: Cytotoxicity against human DU145 cells assessed as cell growth at 10 uM relative to control; type: functional; conditions: read-out: Activity; summary of the method: as §2
[37] = tested on: PC-3; assay: Cytotoxicity against human PC3 cells assessed as cell growth at 10 uM relative to control; type: functional; conditions: read-out: Activity; summary of the method: as §2
[38] = tested on: SF-295; assay: Cytotoxicity against human SF295 cells assessed as cell growth at 10 uM relative to control; type: functional; conditions: read-out: Activity; summary of the method: as §2
[39] = tested on: SF-539; assay: Cytotoxicity against human SF539 cells assessed as cell growth at 10 uM relative to control; type: functional; conditions: read-out: Activity; summary of the method: as §2
[40] = tested on: SNB-19; assay: Cytotoxicity against human SNB19 cells assessed as cell growth at 10 uM relative to control; type: functional; conditions: read-out: Activity; summary of the method: as §3
[41] = tested on: SNB-75; assay: Cytotoxicity against human SNB75 cells assessed as cell growth at 10 uM relative to control; type: functional; conditions: read-out: Activity; summary of the method: as §3
[42] = tested on: U-251; assay: Cytotoxicity against human U251 cells assessed as cell growth at 10 uM relative to control; type: functional; conditions: read-out: Activity; summary of the method: as §3
[43] = Inhibition of human TERT expression in H1299 cells at 1 uM after 24 hrs by secreted alkaline phosphatase reporter gene assay relative to control; values are per cent of control; conditions: NCI-H1299
[44] = Inhibition of human TERT expression in H1299 cells at 10 uM after 24 hrs by secreted alkaline phosphatase reporter gene assay relative to control; values are per cent of control; conditions: NCI-H1299

Compound: CCN(CC)CC(=O)Nc1cccc2c1C(=O)c1c(NC(=O)CN(CC)CC)cccc1C2=O
- growth at 1 µM [1]: 86%
- growth at 10 µM [2]: 78%
- growth at 100 µM [3]: 50%
- growth at 10 µM [4]: 94.7%
- growth at 10 µM [5]: 106%
- growth at 10 µM [6]: 91.2%
- growth at 10 µM [7]: 68.5%
- growth at 10 µM [8]: 91.7%
- growth at 10 µM [9]: 104%
- growth at 10 µM [10]: 93.5%
- growth at 10 µM [11]: 85.5%
- growth at 10 µM [12]: 93.8%
- growth at 10 µM [13]: 88%
- growth at 10 µM [14]: 114%
- growth at 10 µM [15]: 103%
- growth at 10 µM [16]: 84.2%
- growth at 10 µM [17]: 93.4%
- growth at 10 µM [18]: 104%
- growth at 10 µM [19]: 97.4%
- growth at 10 µM [20]: 111%
- growth at 10 µM [21]: 88.7%
- growth at 10 µM [22]: 101%
- growth at 10 µM [23]: 84.8%
- growth at 10 µM [24]: 91.3%
- growth at 10 µM [25]: 101%
- growth at 10 µM [26]: 103%
- growth at 10 µM [27]: 86.4%
- growth at 10 µM [28]: 93.3%
- growth at 10 µM [29]: 91.9%
- growth at 10 µM [30]: 88.3%
- growth at 10 µM [31]: 89.3%
- growth at 10 µM [32]: 98.6%
- growth at 10 µM [33]: 112%
- growth at 10 µM [34]: 84%
- growth at 10 µM [35]: 117%
- growth at 10 µM [36]: 137%
- growth at 10 µM [37]: 89.1%
- growth at 10 µM [38]: 88.9%
- growth at 10 µM [39]: 91.7%
- growth at 10 µM [40]: 94.1%
- growth at 10 µM [41]: 81.7%
- growth at 10 µM [42]: 100%
- level, % of control [43]: 86%
- level, % of control [44]: 84%

Compound: COC(=O)CNCC(=O)Nc1cccc2c1C(=O)c1c(NC(=O)CNCC(=O)OC)cccc1C2=O
- growth at 1 µM [1]: 84%
- growth at 10 µM [2]: 86%
- growth at 100 µM [3]: 68%
- growth at 10 µM [4]: 107%
- growth at 10 µM [5]: 97.1%
- growth at 10 µM [6]: 83.8%
- growth at 10 µM [7]: 37.4%
- growth at 10 µM [8]: 94.3%
- growth at 10 µM [9]: 104%
- growth at 10 µM [10]: 75.8%
- growth at 10 µM [11]: 84.6%
- growth at 10 µM [12]: 94.5%
- growth at 10 µM [13]: 96.8%
- growth at 10 µM [14]: 102%
- growth at 10 µM [15]: 106%
- growth at 10 µM [16]: 96.4%
- growth at 10 µM [17]: 94.3%
- growth at 10 µM [18]: 109%
- growth at 10 µM [19]: 99.9%
- growth at 10 µM [20]: 104%
- growth at 10 µM [21]: 89.5%
- growth at 10 µM [22]: 92.9%
- growth at 10 µM [23]: 83.8%
- growth at 10 µM [24]: 87.7%
- growth at 10 µM [25]: 106%
- growth at 10 µM [26]: 104%
- growth at 10 µM [27]: 103%
- growth at 10 µM [28]: 85.2%
- growth at 10 µM [29]: 90.7%
- growth at 10 µM [30]: 83.8%
- growth at 10 µM [31]: 88.2%
- growth at 10 µM [32]: 113%
- growth at 10 µM [33]: 102%
- growth at 10 µM [34]: 107%
- growth at 10 µM [35]: 127%
- growth at 10 µM [36]: 107%
- growth at 10 µM [37]: 76.6%
- growth at 10 µM [38]: 97.2%
- growth at 10 µM [39]: 91.9%
- growth at 10 µM [40]: 95.3%
- growth at 10 µM [41]: 89.9%
- growth at 10 µM [42]: 93.7%
- level, % of control [43]: 111%
- level, % of control [44]: 93%
